Structures are written as SMILES.

Experiment [1] in a line: Displacement of [3H]epibatidine from (alpha1)2beta1gammadelta nAChR in Torpedo californica electroplax after 90 mins by liquid scintillation counting analysis. Also noted: species or system Tetronarce californica. Put shortly:
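Torpedo californica electroplax membranes (60–70 µg) incubated with (±)-[3H]epibatidine and 6–9 test concentrations in HSS buffer, 90 min at 22 °C. 300 µM (−)-nicotine defined non-specific binding. PEI-presoaked glass fibre filtration, scintillation counting; duplicate to quadruplicate, 2–10 independent experiments.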

In experiment [2] the target is Neuronal acetylcholine receptor subunit alpha-7 (Rattus norvegicus, UniProt Q05941). The experiment can be described thus: Displacement of [3H]methyllycaconitine from alpha7 nAChR in Sprague-Dawley rat forebrain P2 fraction after 90 mins by liquid scintillation counting analysis.
Neuronal acetylcholine receptor subunit alpha-7, sequence (Q05941 whole entry): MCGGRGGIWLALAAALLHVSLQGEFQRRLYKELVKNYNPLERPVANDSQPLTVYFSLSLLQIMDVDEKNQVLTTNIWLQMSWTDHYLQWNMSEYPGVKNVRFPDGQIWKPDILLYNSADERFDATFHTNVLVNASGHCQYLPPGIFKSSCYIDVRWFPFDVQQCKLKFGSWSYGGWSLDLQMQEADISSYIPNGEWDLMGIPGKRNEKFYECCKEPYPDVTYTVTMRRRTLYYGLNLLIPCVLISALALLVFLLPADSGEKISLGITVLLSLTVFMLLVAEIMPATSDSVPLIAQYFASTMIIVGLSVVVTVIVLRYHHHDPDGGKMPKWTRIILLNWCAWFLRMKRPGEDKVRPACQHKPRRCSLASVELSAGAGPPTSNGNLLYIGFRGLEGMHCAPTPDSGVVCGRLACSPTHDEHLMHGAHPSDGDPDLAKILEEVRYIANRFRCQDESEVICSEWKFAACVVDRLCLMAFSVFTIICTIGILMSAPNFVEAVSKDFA
In experiment [3] the target is Neuronal acetylcholine receptor; alpha4/beta2 (Rattus norvegicus, UniProt P09483+P12390). The experiment can be described thus: Displacement of [3H]epibatidine from alpha4beta2 nAChR in Sprague-Dawley rat forebrain P2 fraction after 90 mins by liquid scintillation counting analysis. The method, boiled down:
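Rat forebrain P2 membranes (60 µg protein) in HSS buffer with 0.5 nM (±)-[3H]epibatidine and 6–9 test concentrations. Incubated 90 min at 22 °C; non-specific binding defined with 300 µM (−)-nicotine. Filtered through PEI-presoaked glass fibre filters and counted by liquid scintillation. Run in duplicate to quadruplicate, with 2–10 independent experiments.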
In general terms: Loss of bound radioactivity is the signal in a displacement assay; it reports binding, not function.

Experiment [4] can be described thus: Displacement of [3H]epibatidine from alpha3beta4 nAChR in calf adrenal membranes fraction after 90 mins by liquid scintillation counting analysis. Format: cell membranes, Bos taurus. Put shortly:
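Calf adrenal membranes (60–70 µg) in HSS buffer with 0.5 nM (±)-[3H]epibatidine, 6–9 test concentrations, 90 min at 22 °C. Non-specific binding with 300 µM (−)-nicotine. PEI-presoaked glass fibre filtration, liquid scintillation read-out; duplicate to quadruplicate, 2–10 independent experiments.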

Neuronal acetylcholine receptor; alpha4/beta2, sequence (P09483 whole entry): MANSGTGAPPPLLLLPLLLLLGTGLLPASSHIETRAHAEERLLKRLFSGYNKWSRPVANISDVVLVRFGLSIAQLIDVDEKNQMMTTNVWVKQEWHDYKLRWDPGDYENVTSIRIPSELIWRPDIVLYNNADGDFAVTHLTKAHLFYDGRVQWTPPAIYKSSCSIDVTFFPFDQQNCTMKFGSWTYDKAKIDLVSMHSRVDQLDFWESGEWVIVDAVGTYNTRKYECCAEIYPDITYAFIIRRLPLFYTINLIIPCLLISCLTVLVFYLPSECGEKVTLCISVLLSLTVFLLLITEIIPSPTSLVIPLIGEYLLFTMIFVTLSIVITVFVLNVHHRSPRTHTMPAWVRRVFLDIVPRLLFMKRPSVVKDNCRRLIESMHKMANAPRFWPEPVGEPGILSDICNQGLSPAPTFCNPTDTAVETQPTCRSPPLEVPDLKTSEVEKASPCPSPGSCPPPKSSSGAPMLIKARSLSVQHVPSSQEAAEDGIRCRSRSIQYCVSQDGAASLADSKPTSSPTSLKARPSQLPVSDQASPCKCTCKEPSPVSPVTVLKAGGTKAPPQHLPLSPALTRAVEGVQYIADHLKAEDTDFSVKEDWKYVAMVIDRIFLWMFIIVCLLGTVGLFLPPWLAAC
Neuronal acetylcholine receptor; alpha4/beta2, sequence (P12390 whole entry): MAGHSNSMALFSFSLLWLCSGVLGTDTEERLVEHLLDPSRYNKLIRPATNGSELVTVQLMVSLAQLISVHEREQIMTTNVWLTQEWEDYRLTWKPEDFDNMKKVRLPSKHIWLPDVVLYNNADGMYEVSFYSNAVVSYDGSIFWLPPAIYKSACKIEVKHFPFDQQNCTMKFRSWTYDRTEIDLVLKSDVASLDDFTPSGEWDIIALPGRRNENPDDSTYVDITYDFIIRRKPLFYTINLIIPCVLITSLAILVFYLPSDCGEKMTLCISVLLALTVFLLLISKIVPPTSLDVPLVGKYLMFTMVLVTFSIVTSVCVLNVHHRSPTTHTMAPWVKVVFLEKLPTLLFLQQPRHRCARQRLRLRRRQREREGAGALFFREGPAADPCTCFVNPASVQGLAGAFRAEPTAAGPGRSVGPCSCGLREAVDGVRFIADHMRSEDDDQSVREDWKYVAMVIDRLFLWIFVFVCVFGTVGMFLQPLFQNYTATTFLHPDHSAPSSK

For `O=C(c1cccc([N+](=O)[O-])c1)N1C[C@@H]2CNC[C@@H](C2)C1`, the Ki (as a rule, a measure of affinity in units of concentration, obtained from inhibition or displacement) is greater than 10 µM in experiment [1], greater than 10 µM in experiment [2], greater than 2 µM in experiment [3] and greater than 10 µM in experiment [4].

In experiment [3], `O=C(c1ccccc1Cl)N1C[C@@H]2CNC[C@@H](C2)C1` had a Ki greater than 10 µM.

Regarding `O=C(c1cc2ccccc2[nH]1)N1C[C@@H]2CNC[C@@H](C2)C1`, the Ki in experiment [1], in experiment [2], in experiment [3] and in experiment [4] was greater than 10 µM throughout.

For `O=C(c1ccc(O)cc1)N1C[C@@H]2CNC[C@@H](C2)C1`, the Ki in experiment [2] is greater than 1 µM; in experiment [3], 0.105 µM.

Consider `Cc1ccccc1C(=O)N1C[C@@H]2CNC[C@@H](C2)C1`, for which the inhibition constant Ki in experiment [1], in experiment [2], in experiment [3] and in experiment [4] was greater than 10 µM in each case.

As for `O=C(c1cccc(C(F)(F)F)c1)N1C[C@@H]2CNC[C@@H](C2)C1`, the Ki is greater than 10 µM in experiment [1], 0.147 µM in experiment [3] and greater than 3 µM in experiment [4].

Consider `O=C(c1ccc2ccccc2c1)N1C[C@@H]2CNC[C@@H](C2)C1`, for which the Ki in experiment [2] was greater than 10 µM; in experiment [3], 0.447 µM; in experiment [4] it was greater than 10 µM.

In the case of `N#Cc1ccc(S(=O)(=O)N2C[C@@H]3CNC[C@@H](C3)C2)cc1`, the results for the Ki in experiment [2], in experiment [3] and in experiment [4] were greater than 10 µM, 0.645 µM and greater than 10 µM, respectively.

On to `Cc1ccc(S(=O)(=O)N2C[C@@H]3CNC[C@@H](C3)C2)cc1`, for which the inhibition constant (Ki) is greater than 10 µM in experiment [2], 0.858 µM in experiment [3] and greater than 10 µM in experiment [4].

Turning to `O=C(c1ccc(F)cc1)N1C[C@@H]2CNC[C@@H](C2)C1`, the Ki in experiment [1] is greater than 10 µM; in experiment [2] it was greater than 10 µM; in experiment [3], 0.197 µM; in experiment [4], greater than 10 µM.

For `O=C(c1ccc([N+](=O)[O-])cc1)N1C[C@@H]2CNC[C@@H](C2)C1`, the Ki in experiment [1] is greater than 5 µM; in experiment [2], 1.73 µM; in experiment [3] it was 0.0159 µM; in experiment [4], 4.2 µM.

With `O=C(c1c[nH]c2ccccc12)N1C[C@@H]2CNC[C@@H](C2)C1`, the Ki in experiment [1], in experiment [2], in experiment [3] and in experiment [4] was greater than 10 µM throughout.

With `O=C(N1CCCC1)N1C[C@@H]2CNC[C@@H](C2)C1`, the Ki in experiment [1] is greater than 10 µM; in experiment [2] it was greater than 10 µM; in experiment [3] it was greater than 5 µM; in experiment [4] it was greater than 10 µM.

In the case of `CS(=O)(=O)N1C[C@@H]2CNC[C@@H](C2)C1`, the Ki in experiment [1] was greater than 10 µM; in experiment [3], greater than 5 µM.

With `O=C(c1cccc2ccccc12)N1C[C@@H]2CNC[C@@H](C2)C1`, the Ki in experiment [2] and in experiment [3] was greater than 10 µM in each case.

With `CC(C)(C)OC(=O)N1C[C@@H]2CNC[C@@H](C2)C1`, the inhibition constant (Ki) is greater than 10 µM in experiment [1], greater than 5 µM in experiment [2], 0.045 µM in experiment [3] and 1.28 µM in experiment [4].

In the case of `O=C(c1cnccn1)N1C[C@@H]2CNC[C@@H](C2)C1`, the Ki in experiment [1] is greater than 10 µM; in experiment [2], greater than 10 µM; in experiment [3] it was 0.0732 µM; in experiment [4], greater than 10 µM.

In the case of `O=C(c1ccccc1)N1C[C@@H]2CNC[C@@H](C2)C1`, the Ki in experiment [1] was greater than 10 µM; in experiment [2], greater than 10 µM; in experiment [3] it was 0.454 µM; in experiment [4], greater than 5 µM.

With `CN(C)C(=O)N1C[C@@H]2CNC[C@@H](C2)C1`, the values for the Ki in experiment [3] and in experiment [4] were 0.499 µM and greater than 1 µM, respectively.

For the compound `c1ccc(CN2C[C@@H]3CNC[C@@H](C3)C2)cc1`, the Ki was greater than 10 µM in experiment [1], greater than 5 µM in experiment [2], greater than 10 µM in experiment [3] and 0.57 µM in experiment [4].

Regarding `CCCN1C[C@H]2C[C@@H](C1)CN(C(C)=O)C2`, the Ki in experiment [3] was greater than 5 µM.

The compound `O=C(N1CCOCC1)N1C[C@@H]2CNC[C@@H](C2)C1` gave a Ki in experiment [3] of 3.8 µM.

Regarding `O=C(c1ccnc2ccccc12)N1C[C@@H]2CNC[C@@H](C2)C1`, the Ki is greater than 10 µM in experiment [1], 0.162 µM in experiment [3] and greater than 5 µM in experiment [4].

Consider `CC(C)(C)c1ccc(C(=O)N2C[C@@H]3CNC[C@@H](C3)C2)cc1`, for which the Ki in experiment [1], in experiment [2], in experiment [3] and in experiment [4] was greater than 10 µM in each case.

Take `O=S(=O)(c1ccccc1)N1C[C@@H]2CNC[C@@H](C2)C1`: the Ki in experiment [2] is greater than 10 µM; in experiment [3] it was greater than 5 µM; in experiment [4] it was greater than 10 µM.

Turning to `O=C(N1CCC(Cc2ccccc2)CC1)N1C[C@@H]2CNC[C@@H](C2)C1`, the Ki was greater than 5 µM in experiment [1], greater than 5 µM in experiment [2], greater than 10 µM in experiment [3] and greater than 10 µM in experiment [4].

With `Cc1ccc(C(=O)N2C[C@@H]3CNC[C@@H](C3)C2)cc1`, the inhibitory constant (Ki) is greater than 10 µM in experiment [1], greater than 10 µM in experiment [2], 0.221 µM in experiment [3] and greater than 5 µM in experiment [4].

The compound `O=C(c1ccc2[nH]ccc2c1)N1C[C@@H]2CNC[C@@H](C2)C1` came in with a Ki in experiment [3] of 1.8 µM. That is a single-digit micromolar value.

In the case of `O=[N+]([O-])c1ccc(S(=O)(=O)N2C[C@@H]3CNC[C@@H](C3)C2)cc1`, the Ki in experiment [1] was greater than 10 µM; in experiment [2] it was greater than 10 µM; in experiment [3], 0.135 µM; in experiment [4], 5.7 µM.

On to `O=C(c1ccc(Br)cc1)N1C[C@@H]2CNC[C@@H](C2)C1`, for which the figures for the Ki in experiment [2], in experiment [3] and in experiment [4] were greater than 10 µM, 0.138 µM and greater than 10 µM, respectively.

Consider `O=C(c1ccc2ncccc2c1)N1C[C@@H]2CNC[C@@H](C2)C1`, for which the values for the Ki in experiment [2], in experiment [3] and in experiment [4] were greater than 10 µM, 0.0813 µM and greater than 5 µM, respectively.

In experiment [3], `O=S(=O)(c1ccc(Br)cc1)N1C[C@@H]2CNC[C@@H](C2)C1` showed a Ki greater than 5 µM.

As for `O=C(c1ccc2ccccc2n1)N1C[C@@H]2CNC[C@@H](C2)C1`, the inhibition constant (Ki) in experiment [1] was greater than 10 µM; in experiment [3], greater than 1 µM.

`CC(=O)N1C[C@@H]2C[C@@H](CN(C)C2)C1`: the Ki in experiment [3] worked out at 0.2 µM.

`N#Cc1cccc(S(=O)(=O)N2C[C@@H]3CNC[C@@H](C3)C2)c1`: the inhibition constant (Ki) in experiment [2] is greater than 10 µM; in experiment [3], 0.97 µM; in experiment [4], greater than 10 µM.

For `O=C(c1ccc(Cl)nc1)N1C[C@@H]2CNC[C@@H](C2)C1`, the Ki is 0.194 µM in experiment [3] and greater than 1 µM in experiment [4].

`CCN(CC)C(=O)N1C[C@@H]2CNC[C@@H](C2)C1` gave a Ki in experiment [3] greater than 3 µM.

In turn, `O=C(c1cccc(Cl)c1)N1C[C@@H]2CNC[C@@H](C2)C1` yielded a Ki in experiment [3] greater than 1 µM.

Regarding `O=C(c1cccc(F)c1)N1C[C@@H]2CNC[C@@H](C2)C1`, the inhibition constant (Ki) in experiment [1] is greater than 10 µM; in experiment [3], 0.386 µM; in experiment [4], greater than 5 µM.

`O=C(c1ccc2cn[nH]c2c1)N1C[C@@H]2CNC[C@@H](C2)C1`: in experiment [3], the affinity corresponds to a Ki of 0.205 µM. That is a sub-micromolar value.

On to `Cn1cccc1C(=O)N1C[C@@H]2CNC[C@@H](C2)C1`, for which the Ki in experiment [3] worked out at 0.662 µM.

For the compound `CCN1C[C@H]2C[C@@H](C1)CN(C(C)=O)C2`, the Ki in experiment [3] is greater than 5 µM.

For `O=C(c1ccc(Cl)cc1)N1C[C@@H]2CNC[C@@H](C2)C1`, the results for the Ki in experiment [2] and in experiment [3] were greater than 10 µM and 0.13 µM, respectively.
